pIC50, pKi: −log10 of the molar value.
Legend:
[1] = target: T1, Calcitonin gene-related peptide type 1 receptor (Homo sapiens, UniProt O60894+Q16602); test: Antagonist activity at CGRP receptor in human SK-N-MC cells assessed as inhibition of CGRP-stimulated cAMP production preincubated for 30 mins followed by CGRP addition measured after 3 hrs by beta-lactamase reporter gene-based FRET assay; assay type: functional, cell-based
Procedure, shortened: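 SK-N-MC cells (endogenous CGRP receptor) transduced with retroviral cAMP-responsive-promoter β-lactamase reporter; 30,000 cells/well grown overnight in MEM+10% FBS, 37 °C, 5% CO2. Medium swapped to MEM+1% FBS with compound, 30 min pre-incubation; CGRP added (final 200 pM), 3 h at 37 °C. CCF4/AM FRET substrate added, 2 h at room temperature, fluorescence read; n ≥ 3.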

[2] = target: T1, Calcitonin gene-related peptide type 1 receptor; test: Displacement of [125I]CGRP from CGRP receptor in human SK-N-MC cell membranes preincubated for 30 mins followed by radioligand addition measured after 2 hrs by liquid scintillation counting
[3] = test system: Rattus norvegicus; test: Oral bioavailability in rat at 30 mg/kg; assay type: ADME, organism-based; conditions: in vivo
Procedure, shortened: (§1)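 Rats dosed at 30 mg/kg in 10% TPGS suspension; mean of n = 3.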

[4] = test system: Rattus norvegicus; test: AUC in rat at 30 mg/kg, po; assay type: ADME, organism-based, Plasma; set-up: dose 30 mg/kg, route oral; conditions: in vivo; procedure, shortened: as §1
[5] = test system: Rattus norvegicus; test: Cmax in rat at 30 mg/kg, po; assay type: ADME, organism-based; set-up: dose 30 mg/kg, route oral; conditions: in vivo; procedure, shortened: as §1
[6] = test system: Rattus norvegicus; test: Cmax in rat at 10 mg/kg, po; assay type: ADME, organism-based; set-up: dose 10 mg/kg, route oral; conditions: in vivo
Procedure, shortened: (§2)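 Rats dosed orally at 10 mg/kg, in suspension vehicle or in 40% PEG400/10% TPGS/water depending on compound; mean of n = 3.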

[7] = Ratio of drug level in brain to plasma in rat administered as iv bolus measured after 0.25 to 1 hr post dosing; assay type: ADME, organism-based; conditions: brain and plasma, read-out: BPR
Procedure, shortened: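 Rats given an iv bolus; brain and plasma levels taken at 0.25 or 1 h post-dose to give the brain/plasma ratio; mean of n = 3.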

[8] = test system: Rattus norvegicus; test: AUC in rat at 10 mg/kg, po; assay type: ADME, organism-based, Plasma; set-up: dose 10 mg/kg, route oral; conditions: in vivo; procedure, shortened: as §2
[9] = test system: Rattus norvegicus; test: Oral bioavailability in rat at 10 mg/kg; assay type: ADME, organism-based; conditions: in vivo; procedure, shortened: as §2
[10] = test system: Rattus norvegicus; test: Cmax in po dosed rat; assay type: ADME, organism-based; set-up: route oral; conditions: in vivo
[11] = Oral bioavailability in rat; assay type: ADME, organism-based; conditions: in vivo
[12] = test system: Rattus norvegicus; test: AUC in po dosed rat; assay type: ADME, organism-based, Plasma; conditions: in vivo
[13] = Clearance in iv dosed rat; assay type: ADME, organism-based; conditions: in vivo

T1 sequence (Q16602 whole entry, one chain of several): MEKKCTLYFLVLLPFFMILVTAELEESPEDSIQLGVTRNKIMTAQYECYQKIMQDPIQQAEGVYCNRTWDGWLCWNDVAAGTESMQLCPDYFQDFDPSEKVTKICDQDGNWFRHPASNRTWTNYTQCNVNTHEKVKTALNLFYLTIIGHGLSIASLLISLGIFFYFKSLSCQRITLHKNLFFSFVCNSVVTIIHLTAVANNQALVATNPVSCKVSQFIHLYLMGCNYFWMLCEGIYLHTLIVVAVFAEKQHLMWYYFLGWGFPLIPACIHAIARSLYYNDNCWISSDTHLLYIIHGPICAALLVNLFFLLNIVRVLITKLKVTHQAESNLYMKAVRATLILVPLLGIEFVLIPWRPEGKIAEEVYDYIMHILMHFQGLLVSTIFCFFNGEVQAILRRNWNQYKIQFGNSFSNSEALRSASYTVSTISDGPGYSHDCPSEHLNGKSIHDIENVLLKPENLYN

| Structure (SMILES) | pIC50 [1] | pKi [2] | also measured |
| --- | --- | --- | --- |
| CC(C)CN1C(=O)C(CC(=O)N2CCC(N3Cc4ccccc4NC3=O)CC2)SC1c1ccccc1 (configuration not stated) | 6.43 | 7.49 |  |
| O=C(CC1SC(c2ccccc2)N(CC(F)(F)F)C1=O)N1CCC(N2Cc3ccccc3NC2=O)CC1 (configuration not stated) | 5.34 | 6.12 |  |
| COCCN1C(=O)C(CC(=O)N2CCC(N3Cc4ccccc4NC3=O)CC2)SC1c1ccccc1 (configuration not stated) | 5.91 | 6.91 |  |
| CCN(CC)CCN1C(=O)C(CC(=O)N2CCC(N3Cc4ccccc4NC3=O)CC2)SC1c1ccccc1 (configuration not stated) | 5.31 | 6.52 |  |
| CC(c1ccccc1)N1C(=O)C(CC(=O)N2CCC(N3Cc4ccccc4NC3=O)CC2)SC1c1ccccc1 (configuration not stated) | 6.03 | 6.53 |  |
| O=C(CC1SC(c2ccccc2)N(CC2CCCO2)C1=O)N1CCC(N2Cc3ccccc3NC2=O)CC1 (configuration not stated) | 6.28 | 7.17 |  |
| CC(C)(C)CN1C(=O)C(CC(=O)N2CCC(N3Cc4ccccc4NC3=O)CC2)SC1c1ccccc1 (configuration not stated) | 6.60 | 8.05 |  |
| O=C(CC1SC(c2ccccc2)N(c2ccccc2)C1=O)N1CCC(N2Cc3ccccc3NC2=O)CC1 (configuration not stated) | 5.53 | 6.09 |  |
| O=C(CC1SC(c2ccccc2)N(Cc2ccc(F)cc2)C1=O)N1CCC(N2Cc3ccccc3NC2=O)CC1 (configuration not stated) | 6.12 | 7.25 |  |
| O=C(CC1SC(c2ccccc2)N(CCc2ccccn2)C1=O)N1CCC(N2Cc3ccccc3NC2=O)CC1 (configuration not stated) | 5.86 | 6.69 |  |
| CC(C)(C)CCN1C(=O)C(CC(=O)N2CCC(N3Cc4ccccc4NC3=O)CC2)SC1c1ccccc1F (configuration not stated) | 6.74 | 7.27 |  |
| CC(C)(C)CCN1C(=O)C(CC(=O)N2CCC(N3Cc4ccccc4NC3=O)CC2)SC1c1cccc(F)c1F (configuration not stated) | 6.68 | 6.93 |  |
| CC(C)(C)CCN1C(=O)C(CC(=O)N2CCC(N3Cc4ccccc4NC3=O)CC2)SC1c1ccc(F)cc1F (configuration not stated) | 6.72 | 7.52 |  |
| CC(C)(C)CCN1C(=O)C(CC(=O)N2CCC(N3Cc4ccccc4NC3=O)CC2)SC1c1c(F)cccc1F (configuration not stated) | 6.77 | 7.23 |  |
| CC(C)(C)CCN1C(=O)C(CC(=O)N2CCC(N3Cc4ccccc4NC3=O)CC2)SC1c1ccccc1N1CCOCC1 (configuration not stated) | 6.80 | 7.28 |  |
| CN1CCN(c2ccccc2C2SC(CC(=O)N3CCC(N4Cc5ccccc5NC4=O)CC3)C(=O)N2CCC(C)(C)C)CC1 (configuration not stated) |  |  | F [3]: 53%; AUC [4]: 1600 ng·h/mL; Cmax [5]: 260 ng/mL |
| CC(C)(C)CCN1C(=O)C(CC(=O)N2CCC(N3Cc4ccccc4NC3=O)CC2)SC1c1ccccc1-n1cccn1 (configuration not stated) | 7.21 | 7.40 |  |
| CC(C)(C)CCN1C(=O)C(CC(=O)N2CCC(N3Cc4ccccc4NC3=O)CC2)SC1c1ccccc1-c1cccnc1 (configuration not stated) | 7.06 | 7.66 |  |
| CC(C)(C)CCN1C(=O)C(CC(=O)N2CCC(N3Cc4ccccc4NC3=O)CC2)SC1c1ccccc1-c1ccncc1 (configuration not stated) | 7.00 | 7.70 |  |
| CC(C)(C)CCN1C(=O)C(CC(=O)N2CCC(N3Cc4ccccc4NC3=O)CC2)SC1c1ccccc1N1CCN(CCO)CC1 (configuration not stated) | 7.44 | 8.10 |  |
| CC(C)(C)CCN1C(=O)C(CC(=O)N2CCC(N3CCc4ccccc4NC3=O)CC2)SC1c1ccccc1N1CCNCC1 (configuration not stated) | 7.48 | 9.00 |  |
| CN1CCN(c2cc(F)ccc2C2SC(CC(=O)N3CCC(N4CCc5ccccc5NC4=O)CC3)C(=O)N2CCC(C)(C)C)CC1 (configuration not stated) | 7.08 | 7.85 |  |
| CN1CCN(c2cccc(F)c2C2SC(CC(=O)N3CCC(N4CCc5ccccc5NC4=O)CC3)C(=O)N2CCC(C)(C)C)CC1 (configuration not stated) | 7.19 | 9.00 |  |
| CCN1CCN(c2c(F)cccc2C2SC(CC(=O)N3CCC(N4CCc5ccccc5NC4=O)CC3)C(=O)N2CCC(C)(C)C)CC1 (configuration not stated) | 8.70 | 10.15 |  |
| CC(C)N1CCN(c2c(F)cccc2C2SC(CC(=O)N3CCC(N4CCc5ccccc5NC4=O)CC3)C(=O)N2CCC(C)(C)C)CC1 (configuration not stated) | 9.00 | 10.70 | Cmax [6]: 120 ng/mL; Kp [7]: 1.51; AUC [8]: 650 ng·h/mL; F [9]: 32% |
| CC(C)(C)CCN1C(=O)[C@H](CC(=O)N2CCC(N3CCc4ccccc4NC3=O)CC2)S[C@@H]1c1cccc(F)c1N1CCN(C(C)(C)C)CC1 |  |  | Cmax [6]: 410 ng/mL; Kp [7]: 0.53; AUC [8]: 530 ng·h/mL; F [9]: 13% |
| CC(C)CCN(Cc1cc(Br)c(O)c(Br)c1)C(=O)CCC(=O)N1CCC(N2Cc3ccccc3NC2=O)CC1 | 6.13 | 6.55 |  |
| CC(C)CCN1C(=O)C(CC(=O)N2CCC(N3Cc4ccccc4NC3=O)CC2)SC1c1ccccc1 (racemic) | 6.43 | 7.49 |  |
| NCCCC[C@H](NC(=O)[C@@H](Cc1cc(Br)c(O)c(Br)c1)NC(=O)N1CCC(N2Cc3ccccc3NC2=O)CC1)C(=O)N1CCN(c2ccncc2)CC1 [OLCEGEPANT] |  |  | Cmax [10]: 870 ng/mL; bioavailability [11]: < 1%; Kp [7]: < 0.03; AUC [12]: 260 ng·h/mL; clearance [13]: 65 mL/min/kg |
| O=C(N[C@@H]1CC[C@@H](c2cccc(F)c2F)CN(CC(F)(F)F)C1=O)N1CCC(n2c(=O)[nH]c3ncccc32)CC1 [TELCAGEPANT] |  |  | Cmax [6]: 550 ng/mL; Kp [7]: 0.03; AUC [8]: 3320 ng·h/mL; F [9]: 45% |

Now from value to compound, other results behind:

| pIC50 [1] | pKi [2] | Structure (SMILES) | also measured |
| --- | --- | --- | --- |
| 5.29 | 6.06 | O=C(CC1SC(c2ccccc2)N(C2CC2)C1=O)N1CCC(N2Cc3ccccc3NC2=O)CC1 (configuration not stated) |  |
| 6.08 | 7.35 | O=C(CC1SC(c2ccccc2)N(CC2CC2)C1=O)N1CCC(N2Cc3ccccc3NC2=O)CC1 (configuration not stated) |  |
| 6.49 | 7.19 | CCCCN1C(=O)C(CC(=O)N2CCC(N3Cc4ccccc4NC3=O)CC2)SC1c1ccccc1 (configuration not stated) |  |
| 5.12 | 5.73 | CC(C)(C)N1C(=O)C(CC(=O)N2CCC(N3Cc4ccccc4NC3=O)CC2)SC1c1ccccc1 (configuration not stated) |  |
| 6.15 | 7.06 | O=C(CC1SC(c2ccccc2)N(C2CCCCC2)C1=O)N1CCC(N2Cc3ccccc3NC2=O)CC1 (configuration not stated) |  |
| 6.10 | 6.59 | O=C(CC1SC(c2ccccc2)N(Cc2cccnc2)C1=O)N1CCC(N2Cc3ccccc3NC2=O)CC1 (configuration not stated) |  |
| 7.22 | 8.70 | CC(C)(C)CCN1C(=O)C(CC(=O)N2CCC(N3Cc4ccccc4NC3=O)CC2)SC1c1ccccc1N1CCNCC1 (configuration not stated) |  |
| 7.36 | 7.74 | CC(C)(C)CCN1C(=O)C(CC(=O)N2CCC(N3Cc4ccccc4NC3=O)CC2)SC1c1ccccc1N1CCC(O)CC1 (configuration not stated) |  |
| 7.07 | 8.15 | CC(C)(C)CCN1C(=O)C(CC(=O)N2CCC(N3Cc4ccccc4NC3=O)CC2)SC1c1ccccc1-n1ccnc1 (configuration not stated) |  |
| 7.36 | 8.52 | CCCCN1CCN(c2ccccc2C2SC(CC(=O)N3CCC(N4Cc5ccccc5NC4=O)CC3)C(=O)N2CCC(C)(C)C)CC1 (configuration not stated) |  |
| 7.72 | 8.70 | CN1CCN(c2ccccc2C2SC(CC(=O)N3CCC(N4CCc5ccccc5NC4=O)CC3)C(=O)N2CCC(C)(C)C)CC1 (configuration not stated) |  |
| 8.52 | 9.30 | CN1CCN(c2c(F)cccc2C2SC(CC(=O)N3CCC(N4CCc5ccccc5NC4=O)CC3)C(=O)N2CCC(C)(C)C)CC1 (configuration not stated) |  |
| 7.14 | 7.85 | CN1CCN(c2ccc(F)cc2C2SC(CC(=O)N3CCC(N4CCc5ccccc5NC4=O)CC3)C(=O)N2CCC(C)(C)C)CC1 (configuration not stated) |  |
| 5.35 | 6.69 | CN1C(=O)C(CC(=O)N2CCC(N3Cc4ccccc4NC3=O)CC2)SC1c1ccccc1 (configuration not stated) |  |
| 5.82 | 6.94 | CC(C)N1C(=O)C(CC(=O)N2CCC(N3Cc4ccccc4NC3=O)CC2)SC1c1ccccc1 (configuration not stated) |  |
